Source: PubChem (several laboratories)
Most compounds without a hit are left out; they make up all but 2.8% or so of the library.
EP2 modulator = EP2 receptor modulators, cAMP readout, primary screen, cell-based, HTRF cAMP, PGE2 stimulation; induction, % at 25 µM; EP2-expressing cells, cAMP HTRF FRET, PGE2 co-stimulation; Prostaglandin E2 receptor EP2 subtype (Homo sapiens), P43116; hit rate 0.83% among 260,000;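 active means compounds whose cAMP rise, as percent of the full-agonist control response, exceeds 60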;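 further: rat C6 glioma line stably carrying human EP2 under a CMV promoter; the protocol text gives 20 µM as final concentration; 100% = response of wells given 1 µM PGE2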
EP2 antag = human EP2 receptor antagonists, primary screen, TR-FRET cAMP, C6 glioma cells; C6 glioma cells expressing human EP2; cells stimulated with saturating PGE2; inhibition, % at 25 µM; Prostaglandin E2 receptor EP2 subtype (Homo sapiens), P43116; hit rate 0.52% among 260,000;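 active means percent inhibition above 40 after rounding to a whole number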;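 further: rat C6 glioma host cells with rolipram phosphodiesterase inhibitor present; the protocol text gives 20 µM as final concentration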
NPY-Y2 PAM-ag = NPY-Y2 potentiators or agonists, primary screen, cell-based. Neuropeptide Y receptor type 2 (Homo sapiens), P49146. cells expressing NPY-Y2, potentiator/agonist read-out. activation, % at 3.6 µM. hit rate 0.45% among 220,000; in the data active means activation above about 27%;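 further: cells stimulated with NPY near EC25 plus isoproterenol at EC100; 0% = vehicle plus submaximal agonist and 100% = vehicle plus saturating agonist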
NPY-Y1 antag = NPY-Y1 receptor antagonists, primary screen, cell-based; hit rate 1% among 200,000; inhibition, % at 3.6 µM; AID 1040, 2008; Neuropeptide Y receptor type 1 (Homo sapiens), P25929; HEK293-CNG Y1 cells, membrane potential fluorescence; NPY at EC95, then isoproterenol;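 active means inhibition above the campaign mean inhibition of all tested compounds plus 3 SD, cut at about 20% in these data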;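 further: 0% = DMSO wells given NPY plus isoproterenol and 100% = isoproterenol alone without NPY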
Target sequence (P25929 whole entry, looked up): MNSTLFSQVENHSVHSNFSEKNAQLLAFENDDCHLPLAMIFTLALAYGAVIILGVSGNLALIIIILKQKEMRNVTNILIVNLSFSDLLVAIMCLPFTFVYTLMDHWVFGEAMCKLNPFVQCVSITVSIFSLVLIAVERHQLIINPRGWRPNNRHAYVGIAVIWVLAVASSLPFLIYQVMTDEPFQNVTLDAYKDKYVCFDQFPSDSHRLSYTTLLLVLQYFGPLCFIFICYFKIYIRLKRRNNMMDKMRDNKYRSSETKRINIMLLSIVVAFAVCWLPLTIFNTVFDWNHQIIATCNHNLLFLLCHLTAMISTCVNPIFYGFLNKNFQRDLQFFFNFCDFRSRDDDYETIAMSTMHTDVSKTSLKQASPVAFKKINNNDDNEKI
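Material: HEK293 cells co-expressing NPY Y1 receptor and cyclic-nucleotide gated channel. Timing: compound incubation 1 h at room temperature, readout 45 min post-stimulation. Signal: fluorescence, membrane potential probe.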
NPY-Y2 antag = NPY-Y2 receptor antagonists, primary screen, cell-based | Neuropeptide Y receptor type 2 (Homo sapiens), P49146 | NPY-Y2 expressing cells, antagonist mode | inhibition, % at 2.7 µM | hit rate 0.99% among 140,000; in the data active means inhibition above about 17%;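 further: 0% = vehicle with agonist challenge and 100% = reference antagonist with challenge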
NPY1 pot ag = NPY-Y1 receptor potentiators or agonists, primary screen, cell-based; NPY-Y1 expressing cells, potentiator/agonist activation; activation, % at 3.6 µM; hit rate 0.37% among 220,000; in the data active means activation above about 33%, passing the limit was not always enough;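 further: cells stimulated with NPY at EC10 then isoproterenol at EC100; 0% = low agonist plus stimulus and 100% = saturating agonist plus stimulus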
NPY-Y1 pot conf = NPY-Y1 potentiators or agonists, confirmation, cell-based | cell-based NPY-Y1 potentiator/agonist assay | shares compounds with NPY1 pot ag | activation, % at 3.6 µM | hit rate 20% among 280 | AID 1546, 2009; in the data active means activation above about 45%;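 further: cells challenged with NPY at its EC10 plus isoproterenol stimulus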
NPY-Y2 counter = NPY-Y2 potentiators or agonists, counter-screen for NPY-Y1 potentiator project, cell-based, fluorescence; shares compounds with NPY1 pot ag; HEK293-CNG cells, membrane-potential fluorescence (FLIPR), 1536-well; activation, % at 3.6 µM; hit rate 20% among 280; AID 1649, 2009; in the data active means activation above about 33%
NPY-Y1 agonist = NPY-Y1 direct agonists without NPY, confirmation, counter-screen for NPY-Y1 potentiator project, cell-based, fluorescence. shares compounds with NPY1 pot ag. hit rate 50% among 280. AID 1697, 2009. HEK293 Y1-CNGC, membrane potential fluorescence, agonist mode. activation, % at 3.6 µM;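 active means percent activation above the mean of DMSO-only control wells plus 3 SD of those wells, cut at about 18% in these data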;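 further: cells challenged with isoproterenol plus Ro 20-1724 with no NPY in test wells; Y1 agonism lowers isoproterenol-driven cAMP and reduces probe fluorescence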
NPY-Y2 agonist = NPY-Y2 direct agonists without NPY, counter-screen for NPY-Y1 potentiator project, cell-based, fluorescence; activation, % at 3.6 µM; AID 1698, 2009; HEK293 Y2-CNGC, membrane potential fluorescence, agonist mode; hit rate 67% among 280; shares compounds with NPY1 pot ag;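 active means activation above the solvent-only control wells' mean plus 3 SD, cut at about 11% in these data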;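 further: 0% = DMSO with isoproterenol and 100% = 40 nM NPY maximal response; agonism lowers cAMP so well fluorescence drops in active wells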
CNGC inh 2 = CNGC cAMP sensor activity inhibitors, counter-screen for NPY-Y1 potentiator/agonist project, cell-based, HEK293-CNG parental, membrane potential fluorescence, Y1 set; shares compounds with NPY1 pot ag; isoproterenol cAMP; inhibition, % at 3.6 µM; hit rate 42% among 280; AID 1704, 2009;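 active means inhibition above the mean of stimulated solvent-only control wells plus 3 SD, cut at about 22% in these data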;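 further: 0% = isoproterenol-stimulated DMSO wells and 100% = unstimulated DMSO wells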
* = called active by the depositor; / = no result given.

SMILES	EP2 modulator	EP2 antag	NPY-Y2 PAM-ag	NPY-Y1 antag	NPY-Y2 antag	NPY1 pot ag	NPY-Y1 pot conf	NPY-Y2 counter	NPY-Y1 agonist	NPY-Y2 agonist	CNGC inh 2
CCS(=O)(=O)Nc1ccc(-c2cc(-c3ccccc3)c3cc(C)ccc3n2)cc1	30	5	-11	-1	1	4	/	/	/	/	/
O=C(Cc1ccc(Cl)cc1)Nc1ncc([N+](=O)[O-])s1	-41	3	11	-3	/	36*	8	14	14	11*	6
COc1ccc(N/N=C(\C#N)C(=N)SCc2ccccc2)cc1	-23	8	25	-4	/	37*	18	6	17	23*	15
CC(C)(C)c1ccc(Oc2ccc(N)cn2)cc1	27	18	39	/	/	49*	41	40*	20*	40*	34*
O=C1CCC(c2ccccc2)=NN1	4	10	-16	-3	/	6	/	/	/	/	/
Cc1ccc(O)c(C(=O)c2cnc3c(c2)c(-c2ccc(F)cc2)c(C#N)c(=O)n3C)c1	-20	3	9	-4	/	42*	61*	55*	49*	54*	34*
CC1(C)CC(N(Cc2cccnc2)Cc2cc3c(cc2Cl)OCO3)CC(C)(C)N1	-44	2	/	/	/	/	/	/	/	/	/
O=C(OCC(=O)N1CCCc2ccccc21)c1cnc(Cl)c(Cl)c1	13	7	19	-1	6	49*	31	16	22*	7	25*
O=[N+]([O-])c1ccc(/C=C/C2=NN(c3ccccc3)C(c3ccco3)C2)o1 (configuration not stated)	8	13	22	-6	/	36*	60*	45*	56*	58*	45*
Cc1ccccc1-n1nc(C(=O)c2cccs2)cc(-c2nc3ccccc3[nH]2)c1=N	-57	16	26	-6	-2	48*	73*	65*	62*	66*	62*
CC/C(=N\Nc1ccc([N+](=O)[O-])cc1)c1ccccc1	6	7	4	-5	/	21	/	/	/	/	/
CCC(C)NC(=O)C1CCN(S(=O)(=O)c2cc([N+](=O)[O-])ccc2Cl)CC1 (configuration not stated)	12	12	0	/	/	-6	/	/	/	/	/
O=C(O)CCC(=O)c1cccc2ccccc12	19	8	-18	4	8	-33	/	/	/	/	/
c1ccc(-c2ccc(-c3nccc4ccccc34)[nH]2)cc1	-46	22	-27	/	/	-3	/	/	/	/	/
Cc1ccc2cc3c(NC(=O)C(C)C)nn(C)c3nc2c1	-13	6	10	2	-1	37*	-3	-4	-2	6	1
Cc1c(Cl)ccc2c1NC(=O)[C@]21[C@@H]2C(=O)N(Cc3ccccc3)C(=O)[C@@H]2[C@@H]2CCCN21	23	8	8	-2	-3	32*	22	14	15	11*	16
CCn1c(/C=C/Nc2ccccc2)[n+](CC)c2ccc(Cl)cc21	-13	16	0	4	12	-6	/	/	/	/	/
COc1ccc(N=c2oc3c(OC)cccc3cc2C(=O)NCc2ccco2)cc1OC	15	16	5	-9	0	-2	/	/	/	/	/
CC(C)(C)c1nc(SCC(=O)Nc2ccccc2C(F)(F)F)c2ccccc2n1	59	6	/	/	/	/	/	/	/	/	/
CCOC(=O)C1CCN(C2=C(NS(=O)(=O)c3ccc(Cl)cc3)C(=O)c3ccccc3C2=O)CC1	-21	10	35	/	/	55*	72*	57*	70*	65*	57*
COC(=O)c1ccc(/C=N/Nc2nc(N3CCCCC3)nc(N3CCCCC3)n2)cc1	2	9	-13	4	/	72*	-21	-15	-27	-16	-13
O=C(Nc1ccccc1)Nc1cc(OCC(F)(F)F)cc(OCC(F)(F)F)c1	-16	0	24	-4	-2	46*	36	30	11	25*	25*
Cc1ccc(C(=O)Nc2ccc(S(=O)(=O)NCc3ccco3)cc2)cc1	-38	5	-9	1	2	15	/	/	/	/	/
Cc1ccc(C(=O)Nc2ncc(Cc3ccccc3)s2)o1	3	12	-6	0	0	6	/	/	/	/	/
C=CCN(C(=O)c1csnn1)C(C(=O)NC(C)(C)C)c1ccc(Cl)cc1 (configuration not stated)	5	6	/	/	/	/	/	/	/	/	/
SMILES	EP2 modulator	EP2 antag	NPY-Y2 PAM-ag	NPY-Y1 antag	NPY-Y2 antag	NPY1 pot ag	NPY-Y1 pot conf	NPY-Y2 counter	NPY-Y1 agonist	NPY-Y2 agonist	CNGC inh 2
N#CCCCCn1c(-c2cncs2)nc2ccccc21	2	21	-14	0	6	0	/	/	/	/	/
O=C1N(Cc2cccc(Cl)c2)C[C@@H]2C[C@@H](c3cccn3-c3ccccn3)N3CCC[C@@]123	-10	10	-15	19	/	-9	/	/	/	/	/
CCc1cc2c3c(c1)C1(C(=O)N3C(C)(C)C=C2C)C(C#N)=C(N)OC2=C1C(=O)CCC2 (configuration not stated)	-24	11	/	/	/	/	/	/	/	/	/
CCOC(=O)C(Cc1ccccc1)C(=O)Nc1ccc(N(CC)CC)cc1 (configuration not stated)	15	11	8	0	2	46*	50*	23	31*	19*	14
COc1ccc(CNC(=O)c2csc(Cc3ccccc3)n2)cc1	-8	7	-12	14	4	-38	/	/	/	/	/
CCCOC(=O)c1c(-c2ccc(C)cc2C)csc1NC(=O)C1C2CCC(O2)C1C(=O)O (configuration not stated)	33	12	25	-1	-1	48*	18	9	18*	13*	12
N#C/C(=C\c1ccc(O)c([N+](=O)[O-])c1)c1nc2ccccc2s1	-80	11	7	-7	/	39*	15	12	9	4	16
COc1cc2c(cc1NC(=O)C(C)OC(=O)C1CC(=O)N(Cc3ccco3)C1)oc1ccccc12 (configuration not stated)	-15	7	6	-10	-3	124*	6	8	12	16*	15
